# CaV13 FRET inh: Disruptors of the CACNA1D IQ motif to Ca2+-dependent inactivation inhibitor domain association, primary screening, Förster resonance energy transfer in intact living …; HEK cells, CFP/YFP FRET ICDI-IQ, plate reader, 10 min; percent FRET-ratio fall versus neutral wells; inhibition, % at 12.3 µM; 340,000 tested, 0.098% active; AID 743397;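 active = mean replicate inhibition of at least 30% and at least 1% of replicates passing that level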;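 also: 0% = median of the neutral control wells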
# TWEAK-Fn14 inh: blocks TWEAK-Fn14 interaction in a reporter cell assay; inhibition, % at 10 µM; 360,000 tested, 2% active; TWEAK-stimulated Fn14 reporter cells, luciferase luminescence, 8 h; in the data active = inhibition above about 50%
# XiGFP reactiv: reactivates the inactive X chromosome in mouse fibroblasts; 360,000 tested, 0.055% active; AID 743238; XiGFP mouse fibroblasts, % GFP-positive cells imaging, 3 d; cells co-treated with 5-aza-dC sensitizer; scaled so ellipticine positive control = 100%; activation, % at 7.58 µM;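 active = mean normalized replicate activation at least 10% and every replicate at or above 10%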;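 also: 0% = median of on-plate neutral control wells and 100% = ellipticine 6 µM median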
#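 System: XiGFP fibroblasts, SV40-immortalized. Medium: DMEM plus 5-aza-dC sensitizer. Doses: single point. Timing: 3 d treatment, 15 min room-temperature fixation. Control set: ellipticine 6 µM.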
# TROY signal inh: TROY signaling inhibition. Q293 LMP1-TROYcd NF-kB luciferase reporter, 4 h. inhibition, % at 10 µM. 360,000 tested, 0.98% active;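 active = compounds whose plate-normalised and pattern-corrected inhibition of the luciferase reporter signal at the single screening dose is 50% or more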
# LGR2 inh: inhibitors of bursicon-induced Drosophila LGR2 receptor cAMP signaling | HEK293 LGR2, CRE-luciferase, bursicon-stimulated, 4 h | inhibition, % at 9.99 µM | 380,000 tested, 0.35% active | AID 720647;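 active = drop in luminescence signal, shown as inhibition above about 50% in the replicate tests, limit read from the data, passing the limit was not always enough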;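 also: agonist challenge used bursicon conditioned medium at about half maximal strength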
# * hit, by the source's call; · = no result given; + = active, no number. Sampled rows, rich in hits. Any-hit rate of the full collection: about 2%.
SMILES,CaV13 FRET inh,TWEAK-Fn14 inh,XiGFP reactiv,TROY signal inh,LGR2 inh
Cc1noc(C)c1S(=O)(=O)Nc1ccc2c(c1)C(=O)N([C@@H](C)CO)C[C@@H](C)[C@@H](CN(C)Cc1ccc(Oc3ccccc3)cc1)O2,·,·,0,·,17
Cc1cccnc1NC(=O)c1cc2ccccc2oc1=O,-2,80*,0,-3,-28
O=C(NC(NNc1ccc([N+](=O)[O-])cc1)(C(F)(F)F)C(F)(F)F)c1ccccc1Cl,·,-2,·,10,·
CC1=Nc2ccccc2/C1=C/c1sc(=N)n(-c2nccs2)c1O,·,101*,·,74*,-2
CCOC(=O)c1c(C)[nH]c(C)c1C(=O)COC(=O)CNC(=O)C1CCCCC1,-6,6,0,23,3
O=C(Nc1ccc2nc3n(c(=O)c2c1)CCCCC3)c1c(F)ccc([N+](=O)[O-])c1F,-5,106*,0,86*,0
CC(=O)c1c(C)[nH]c(C(=O)Nc2cc(C)cc(C)c2)c1C,·,-1,·,-3,·
O=C(NCc1ccccc1)c1c[nH]c2ccc(S(=O)(=O)Nc3ccc4c(c3)OCCO4)cc2c1=O,-5,3,·,·,0
CC(=O)c1c(C)[nH]c(C(=O)Nc2ccc(C)cn2)c1C,-4,95*,·,67*,·
Cc1ccccc1NC(=O)CSc1nnc(-c2ccccc2)n1-c1ccccc1,·,-10,·,56*,·
C/C(=N\NC(=O)c1cccc2ccccc12)c1ccccn1,-7,101*,0,21,9
Cc1ccc(/C(N)=N/OC(=O)c2ccc(C)cc2Cl)cc1,5,85*,0,75*,59*
CN(C)C(=O)[C@@H]1[C@@H](CO)[C@@H]2Cn3c(ccc(-c4ccncc4)c3=O)[C@H]1N2CC1CC1,·,·,0,·,-2
CN1C(=O)c2cc(NC(=O)c3cccs3)ccc2OC[C@@H]2O[C@H](CC(=O)O)CC[C@@H]21,·,·,0,·,-1
COc1ccc(C2C3=C(CC(C)(C)CC3=O)N(C)C3=C2C(=O)CC(C)(C)C3)cc1,+,7,0,11,8
CSc1ccc(Cl)c(C(=O)N2CCOc3ccccc32)c1,52*,0,0,-4,-4
Cc1cc(C(=O)Cn2ncc(Cl)c(Cl)c2=O)c(C)n1CC(F)(F)F,-3,95*,5,64*,·
C[C@@H]1CCCCO[C@H](CN(C)C(=O)Nc2ccc(C(F)(F)F)cc2)[C@H](C)CN([C@H](C)CO)C(=O)c2cc(NS(C)(=O)=O)ccc2O1,·,·,-1,·,-5
Cc1cccnc1NC(=O)Nc1cccc2ccccc12,·,56*,·,66*,·
O=C(Nc1nc2c(s1)CCCC2)c1ccc(Br)s1,-7,55*,·,6,26
C[C@H](CO)N1C[C@H](C)[C@H](CN(C)C(=O)C2CCCCC2)OCc2cn(nn2)CCCC1=O,·,·,0,·,-6
CC(=O)Nc1cc(N=Cc2ccc(O)cc2O)c(Cl)cc1Cl,·,99*,·,30,·
COc1ccc2c3c(n(C)c2c1)[C@@H](CO)N(C(=O)CN(C)C)CC31CCN(Cc2nccs2)CC1,·,·,0,·,-6
C[C@@H]1CN([C@H](C)CO)S(=O)(=O)c2ccc(-c3cccnc3)cc2O[C@@H]1CN(C)C(=O)c1cccc(F)c1,·,·,-1,·,-1
Cc1ncc([N+](=O)[O-])n1Cc1cccc(F)c1,-12,70*,0,19,13
SMILES,CaV13 FRET inh,TWEAK-Fn14 inh,XiGFP reactiv,TROY signal inh,LGR2 inh
CC(C)NC(=O)Nc1ccc2c(c1)C(=O)N([C@@H](C)CO)C[C@@H](C)[C@@H](CN(C)C(=O)NC(C)C)O2,·,·,0,·,0
O[C@H]1C[C@H](c2ccc(Cl)cc2)N(CC2CCCCC2)C[C@@H]1n1cc(-c2ccc(F)cc2)nn1,-5,-7,0,-3,5
CCCCC(=O)N/N=C/c1ccc(Sc2cccc3cccnc23)o1,·,107*,·,-9,·
CCOc1cc(CNCc2cccs2)cc(Br)c1OC,·,-12,·,-5,·
COc1ccc(S(=O)(=O)n2nc(OC(=O)c3ccccc3)cc2N)cc1,-5,6,·,24,·
O=C(Nc1nc2cc3c(cc2s1)OCO3)c1ccco1,-5,90*,0,56*,71*
O=C(CNc1cccc2ccccc12)N/N=C/c1ccc([N+](=O)[O-])o1,-6,56*,0,17,19
N#C/C(=C\c1ccccc1C(=O)O)c1nc2ccccc2[nH]1,-2,10,0,3,-19
O=C(NNc1ccc(F)cc1F)c1c(F)cccc1Cl,-4,58*,0,-11,-4
O=C1C=C(NCc2ccccc2)c2ccccc2C1=O,-4,69*,0,25,96*
O=C(O)C1CC(=O)N(c2ccc3c(c2)OCCO3)C1 (configuration not stated),-3,63*,·,33,·
CCC(=O)Nc1cccc(-c2cc3ccccc3oc2=O)c1,-3,60*,0,63*,-51
COc1ccc(O)c(C=Nc2cc(NC(C)=O)c(Cl)cc2Cl)c1,-2,6,0,-14,·
COc1ccccc1C#Cc1ccc2c(c1)O[C@H](CN(C)Cc1cncnc1)[C@@H](C)CN([C@H](C)CO)S2(=O)=O,·,·,26*,·,7
Cc1ccc(-c2cnc3c(c2)C(=O)N([C@@H](C)CO)C[C@@H](C)[C@@H](CN(C)S(C)(=O)=O)O3)cc1,·,·,-1,·,10
COc1ccc(Cl)cc1C(=O)O/N=C(\N)c1ccccn1,-2,-12,0,-29,-58
CCc1cc(C(=O)N(CCCOC)c2c(N)n(Cc3ccccc3)c(=O)[nH]c2=O)sc1C,-2,2,1,71*,18
Fc1cccc(F)c1/C=C/c1ccc2ccccc2n1,-5,41,0,15,67*
O=C(O)/C=C/C(=O)N1CCN(c2ccccc2F)CC1,-18,11,0,75*,-1
CC(=O)N1CC2(C1)[C@@H](c1ccccc1)[C@@H](CO)N2Cc1cc(F)ccc1F,·,·,0,·,-2
CC(C)(C)C(=O)Nc1ccc(C(=O)Nc2cccc(Oc3ccc(C(=O)O)c(C(=O)O)c3)c2)cc1,-5,16,0,4,13
C[C@@H]1CN([C@@H](C)CO)C(=O)c2cc(NS(=O)(=O)c3ccc(F)cc3)ccc2O[C@@H](C)CCCCO[C@@H]1CN(C)C(=O)c1ccccc1,·,·,-1,·,13
O=C(Nc1ccc(Cl)cc1)Nc1ccc(N2CCCC2)c(S(=O)(=O)Nc2ccccc2Cl)c1,-5,75*,0,33,42
Cc1ccc(-c2nsc3c(N4CCC(C(N)=O)CC4)ncnc23)cc1,-5,59*,·,45,·
COc1ccc(C(=O)c2c(C(F)(F)F)oc3c2C(=O)c2ccccc2C3=O)cc1,·,71*,·,35,·

# Screening data as filed in PubChem BioAssay.
